Sampled rows, rich in hits. Any-hit rate of the full collection: about 9.3%.
PostGolgi yeast – growth inhibition of a yeast mutant, post-Golgi transport screen; inhibition, % at 10 µM; post-Golgi transport phenotypic cell assay; 0.9% of 98,000 active;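 further: yeast cells grown in 1536-well plates; yeast grown about 18 h at 30C before absorbance read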
PostGolgi ctrl – yeast control strain growth, post-Golgi counter-screen; inhibition, % at 10 µM; efflux-deficient yeast background strain, growth absorbance A615, 16 h; 5% of 98,000 active
Ecoli tolC – growth inhibitors of E. coli BW25113 tolC mutant. OD615. growth inhibition, % at 10 µM (by protocol). 2.2% of 65,000 active. AID 573;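 active means growth inhibition at or above a cutoff equal to the mean over every tested compound plus 3 SD, cut at about 60% in these data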;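 further: growth measured after 20 h incubation at 37 °C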
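test system = E. coli BW25113 ΔtolC::kan bacteria | medium = LB with kanamycin 50 µg/mL | signal = OD at 615 nm | schedule = 37 °C, 20 h exposure | evaluation = % inhibition of E. coli growth | compound dosing = one dose of 10 µM final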
hDAT+cocaine – modulates human dopamine transporter uptake under cocaine; Q01959; LLC-PK1 hDAT cells, [14C]-dopamine uptake with cocaine IC80; actives deviate in either direction; B-score at 10 µM; 1.3% of 110,000 active; AID 449768;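 active means Z score or B-score, a plate-position-corrected score, falls beyond the plate's 99.7% confidence bounds, in either direction; inactive means both scores lie inside the 99.7% bounds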
Target sequence (Q01959 whole entry, looked up): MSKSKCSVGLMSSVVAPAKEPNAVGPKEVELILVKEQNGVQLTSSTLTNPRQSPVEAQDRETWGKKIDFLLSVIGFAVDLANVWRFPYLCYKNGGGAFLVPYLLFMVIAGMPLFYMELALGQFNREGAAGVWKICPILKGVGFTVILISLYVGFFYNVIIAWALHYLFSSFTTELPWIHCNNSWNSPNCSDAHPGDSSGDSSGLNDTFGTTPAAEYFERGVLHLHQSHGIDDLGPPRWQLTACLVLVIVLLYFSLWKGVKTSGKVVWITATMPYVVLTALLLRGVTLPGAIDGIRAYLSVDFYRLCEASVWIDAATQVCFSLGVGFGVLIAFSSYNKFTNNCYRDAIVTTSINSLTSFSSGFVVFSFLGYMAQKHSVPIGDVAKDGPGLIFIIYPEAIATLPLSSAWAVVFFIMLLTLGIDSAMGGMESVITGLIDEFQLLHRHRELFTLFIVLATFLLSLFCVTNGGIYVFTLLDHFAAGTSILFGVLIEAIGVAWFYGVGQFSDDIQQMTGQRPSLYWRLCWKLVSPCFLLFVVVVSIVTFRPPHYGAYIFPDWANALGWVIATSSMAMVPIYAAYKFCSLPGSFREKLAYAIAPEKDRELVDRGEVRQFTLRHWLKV
D1 allo mod – allosteric modulators of human D1 dopamine receptor; 5.9% of 58,000 active; AID 641; B-score at 10 µM; HEK293 D1, CRE-luciferase, dopamine EC30 potentiation; actives deviate in either direction; P21728;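 active means luminescence count or its row- and column-corrected plate score outside the 99.7% band of the plate's sample wells, on either side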
Ecoli WT expand – growth inhibitors of E. coli BW25113 wild type | OD600 absorbance | growth inhibition, % at 100 µM | 0.15% of 98,000 active;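 active means growth inhibition above about 50% at one test dose, limit read from the data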;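 further: growth measured after 20 h incubation at 37 °C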
A number is an active result; i = inactive; nt = no result given. Unless noted, no stated cut-off is given here; in the data, active means inhibition above about 30%; inactive means the rest.

SMILES	PostGolgi yeast	PostGolgi ctrl	Ecoli tolC	hDAT+cocaine	D1 allo mod	Ecoli WT expand
CCC1CCCCN1S(=O)(=O)c1ccc(C(=O)Nc2nnc(-c3ccccc3Cl)o2)cc1 (stereo not drawn)	i	i	100	i	i	i
Cc1ccccc1OCCCCCn1ccnc1	i	i	i	i	i	i
CCOc1cc(S(=O)(=O)NCc2ccccn2)ccc1Cl	nt	nt	nt	i	nt	nt
CCC(C(=O)N1CCN(c2cccc(Cl)c2)CC1)c1ccccc1 (stereo not drawn)	i	i	100	i	i	i
O=C(NCCOC(=O)c1ccc(Cl)cc1)c1cccnc1	i	i	nt	i	nt	i
O=C(c1ccc(Br)o1)N1CCN(c2ccc3nnc(-c4ccc(F)cc4)n3n2)CC1	i	i	nt	i	nt	i
CC(=O)Nc1cccc(NC(=O)c2oc3ccccc3c2C)c1	i	i	67	i	i	i
CC1CCc2cc(F)cc3c(O)c(C(=O)Nc4cnccn4)c(=O)n1c23 (stereo not drawn)	nt	nt	i	nt	i	nt
CC(O)C1CCC2C3CC[C@H]4CC(O)CCC4(C)C3CC3(OCCO3)C12C (stereo partly drawn)	i	33	nt	i	nt	i
COc1ccc2c(c1)CCc1c(C(=O)N3CC4(C)CC3CC(C)(C)C4)noc1-2 (stereo not drawn)	i	38	i	i	i	i
COc1cccc(Oc2cn[nH]c2-c2ccc(O)cc2O)c1	i	i	96.5	i	i	i
Cc1nc(SCc2cccc(Oc3ccccc3)c2)n[nH]1	i	36	nt	i	nt	i
CCCNC(=O)C(C)n1c2ccccc2c2nc(=O)cc(C)n21 (stereo not drawn)	i	33	nt	i	nt	i
CCCC(=O)Nc1nn(CCC)c2nc3ccccc3cc12	i	i	i	2.1	nt	i
O=C(Nc1cccc(Cl)c1N1CCCC1)c1cccc(-c2cc3ccccc3oc2=O)c1	i	i	nt	i	nt	i
OC1(c2ccc(F)cc2)CCN(Cc2nnnn2Cc2cccs2)CC1	i	i	i	i	i	i
CCn1c(SCC(=O)N2c3ccccc3Sc3ccccc32)nc2c1c(=O)n(C)c(=O)n2C	nt	nt	i	i	i	nt
O=C(NC(C(=O)c1ccccc1)N1CCCCC1)c1ccccc1 (stereo not drawn)	38.4	i	i	i	i	i
CCOc1cc(/C=C\[N+](=O)[O-])ccc1OCC(=O)Nc1ccccc1C	39	i	nt	i	nt	i
COc1ccccc1N1CCN(C(c2ccccc2Cl)c2nnnn2C(C)(C)C)CC1 (stereo not drawn)	i	38	63	i	i	i
CS(=O)(=O)N1CC(C(=O)NC2CC2)Oc2ccc(Cl)cc21 (stereo not drawn)	i	i	nt	i	nt	i
Cc1cc(C)c(C)c(S(=O)(=O)N2C(=S)NC(=O)C2C(C)C)c1C (stereo not drawn)	i	43.9	nt	i	nt	i
O=c1c2ccccc2oc2cc(C#CC3(O)CCCCC3)ccc12	nt	nt	nt	2.24	nt	nt
CCOC(=O)N1CCC(N(CCOC)C(=O)Nc2ccc(CC)cc2)CC1	i	i	i	i	i	i
O=C(C(Cc1ccccc1)n1cccc1)N1CCN(c2cccc(Cl)c2)CC1 (stereo not drawn)	i	i	nt	i	nt	i
SMILES	PostGolgi yeast	PostGolgi ctrl	Ecoli tolC	hDAT+cocaine	D1 allo mod	Ecoli WT expand
Cc1sccc1C1C(C#N)=C(N)SC(N)=C1C#N	i	i	i	nt	i	i
CCCOC(=O)C1=C(C)OC23OC(N)=C(C#N)C12C(=O)c1ccccc13 (stereo not drawn)	nt	nt	nt	i	nt	nt
Brc1ccccc1OCCCn1cnc2ccccc21	i	30.3	nt	i	nt	i
O=C(CN(C1CC1)S(=O)(=O)c1ccc(S(=O)(=O)NC2CCCCC2)cc1)Nc1ccccc1	i	i	82.9	i	i	i
O=C(NCc1ccccc1)c1onc(CSc2ccccc2)c1C(=O)NCc1ccccc1	nt	nt	nt	1.6	nt	nt
CC1(c2nnc(-c3cccc(Cl)c3)o2)CC(c2ccccc2)=NO1 (stereo not drawn)	nt	nt	nt	i	nt	nt
CCCCSc1ccc2nc(-c3ccc(C#N)cc3)cn2c1	i	i	nt	2.4	nt	i
CCOc1ccc(C2/C(=C(/O)c3ccc(F)cc3)C(=O)C(=O)N2CCCN(C)C)cc1 (stereo not drawn)	i	44	i	i	nt	i
CCOc1ccc(NC(=O)CSC(N)=O)cc1	i	i	i	i	i	i
O=c1cc(NCc2ccc3c(c2)OCO3)[nH]c(=O)n1-c1ccc(Cl)cc1	i	i	i	i	i	i
c1ccc(CC2CCN(Cc3nc(-c4ccccc4)no3)CC2)cc1	i	i	70	i	i	i
O=C(Nc1nnc(-c2ccccc2Cl)o1)c1ccc(S(=O)(=O)N2CCCCCC2)cc1	i	i	100	i	i	i
CC(C)NC(=O)c1onc(CSc2ccccc2F)c1C(=O)O	i	39	nt	i	nt	i
O=C(c1ccco1)c1cn[nH]c1-c1ccc(Cl)cc1O	i	i	i	i	i	i
